# Ecoli tolC = E. coli tolC mutant growth inhibition; hit rate 2.2% among 65,000; AID 573; E. coli BW25113 tolC mutant growth, OD615; growth inhibition, % at 10 µM (by protocol);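 active = growth inhibition at or above a cutoff equal to the mean over every tested compound plus 3 SD, cut at about 60% in these data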;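 note: growth measured after 20 h incubation at 37 °C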
#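 Test system – E. coli BW25113 ΔtolC::kan, tolC deletion mutant strain · Detection – OD at 615 nm · Buffer or medium – LB with kanamycin 50 µg/mL · Times – 20 h compound exposure of bacteria at 37 °C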
# PostGolgi yeast = growth inhibition of a yeast mutant, post-Golgi transport screen; post-Golgi transport phenotypic cell assay; inhibition, % at 10 µM; hit rate 0.9% among 98,000;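 note: yeast cells grown in 1536-well plates; yeast grown about 18 h at 30C before absorbance read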
# PostGolgi ctrl = growth of the yeast control strain, post-Golgi counter-screen; AID 738; inhibition, % at 10 µM; efflux-deficient yeast background strain, growth absorbance A615, 16 h; hit rate 5% among 98,000
# Ecoli WT expand = growth inhibitors of E. coli BW25113 wild type | OD600 absorbance | growth inhibition, % at 100 µM | hit rate 0.15% among 98,000;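 active = growth inhibition above about 50% at one test dose, limit read from the data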;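 note: growth measured after 20 h incubation at 37 °C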
# HER2 expr 66K = inhibitors of human Her2 kinase expression; SKBR-3 HER2 protein level, AlphaScreen, 18-24 h; active compounds read low; hit rate 0.69% among 65,000; HER2 level % of control, % at 10 µM; P04626;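 active = HER2 level under 5% of the carrier-only control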;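 note: 100% = DMSO carrier and 0% = 500 nM PU-H71 HSP90 inhibitor; lower value means stronger loss of Her2 protein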
# Target sequence (P04626 whole entry, looked up): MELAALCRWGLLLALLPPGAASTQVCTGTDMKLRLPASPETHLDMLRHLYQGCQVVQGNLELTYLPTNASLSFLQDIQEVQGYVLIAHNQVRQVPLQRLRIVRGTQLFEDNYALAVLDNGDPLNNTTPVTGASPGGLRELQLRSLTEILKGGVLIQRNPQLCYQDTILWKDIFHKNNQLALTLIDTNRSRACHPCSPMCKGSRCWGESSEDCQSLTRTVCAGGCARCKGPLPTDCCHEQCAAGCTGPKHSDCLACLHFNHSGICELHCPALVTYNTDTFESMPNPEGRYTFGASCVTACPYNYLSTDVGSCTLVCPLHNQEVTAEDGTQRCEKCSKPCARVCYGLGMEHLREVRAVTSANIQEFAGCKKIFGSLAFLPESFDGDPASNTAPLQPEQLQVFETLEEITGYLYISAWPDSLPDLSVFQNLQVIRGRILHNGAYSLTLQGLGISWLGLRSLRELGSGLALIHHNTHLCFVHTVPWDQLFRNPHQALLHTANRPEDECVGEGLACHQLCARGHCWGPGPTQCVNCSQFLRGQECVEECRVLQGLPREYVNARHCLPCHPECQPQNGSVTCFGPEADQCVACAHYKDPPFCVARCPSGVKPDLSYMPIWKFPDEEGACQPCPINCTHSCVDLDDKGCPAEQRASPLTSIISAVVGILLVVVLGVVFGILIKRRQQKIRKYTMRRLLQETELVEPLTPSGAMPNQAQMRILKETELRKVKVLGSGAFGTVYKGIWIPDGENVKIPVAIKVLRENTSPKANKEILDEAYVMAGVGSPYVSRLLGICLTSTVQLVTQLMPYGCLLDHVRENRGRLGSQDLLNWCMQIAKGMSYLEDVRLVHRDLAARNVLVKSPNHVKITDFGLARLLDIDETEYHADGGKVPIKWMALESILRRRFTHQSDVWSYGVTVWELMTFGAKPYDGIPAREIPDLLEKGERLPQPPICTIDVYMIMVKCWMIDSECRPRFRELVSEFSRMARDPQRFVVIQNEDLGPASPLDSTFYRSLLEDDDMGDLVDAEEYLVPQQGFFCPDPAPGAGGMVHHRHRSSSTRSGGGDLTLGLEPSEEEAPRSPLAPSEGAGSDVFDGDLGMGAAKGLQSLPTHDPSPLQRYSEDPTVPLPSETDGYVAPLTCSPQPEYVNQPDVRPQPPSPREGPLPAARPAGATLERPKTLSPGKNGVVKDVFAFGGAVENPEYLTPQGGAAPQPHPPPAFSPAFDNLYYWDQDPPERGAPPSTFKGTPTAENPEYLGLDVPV
# * = called active by the depositor; . = not tested or not shown. The list is not random: actives were taken first. Their share in the collection is about 6.6%. Cut-off read from the data, not from the text of the source, unless noted: active = inhibition above about 30%; inactive = the rest.
SMILES,Ecoli tolC,PostGolgi yeast,PostGolgi ctrl,Ecoli WT expand,HER2 expr 66K
O=C(Nc1cccc(Cl)c1)N1CCN2C(=O)c3ccccc3C12c1ccccc1 (configuration not stated),.,18,4,-5,.
Oc1ccc(Cl)cc1-c1cc(-c2ccco2)[nH]n1,.,4,46*,16,.
Cc1ccc(Cl)cc1N1CCN(C(=O)c2cn(C)c(=O)c3c2c2ccccc2n3C)CC1,52,4,57*,-6,33
COc1ccccc1-c1cc(C(F)(F)F)nc(S(=O)(=O)CCCC(=O)Nc2cc(C)on2)n1,3,9,15,3,-16*
O=C(Nc1ccc2oc(=O)ccc2c1)c1ccco1,-27,15,4,8,105
COC(=O)c1ccc(CSc2ccc3nnc(-c4cccc(F)c4)n3n2)o1,24,-5,41*,-5,107
Cc1ccc(-c2nnc(N(C)C(=O)c3ccccn3)s2)cn1,-21,-6,1,4,99
O/N=C/c1cc(Cl)ccc1OCc1ccccc1Cl,.,7,30,-14,.
C=C(C)COc1ccc(-c2nc(N)ncc2-c2ccc(OC)cc2)c(O)c1,86*,5,72*,-29,100
O=C(CN1CCN(c2ccc(F)cc2)CC1)N1CCC(Cc2ccccc2)CC1,44,2,31*,-5,84
CCOC(=O)C1=C(C)NC(C)=C(C(=O)OCC)C1c1cc(N)ccc1OC(F)F,10,-3,16,5,87
Cc1ccc(N(C)C(=O)N2CCN(S(=O)(=O)c3ccc(C)c(C)c3)CC2)cc1,.,8,35*,-14,.
O=c1cc(O)c2c(=O)n3c4c(cccc4c2o1)CCC3,96*,.,.,.,92
O=C(Nc1cccc(Br)c1)c1cc2ccccc2o1,100*,12,17,4,79
O=C(COc1ccc2ccccc2c1)NCCn1ccc2ccccc21,.,-22,48*,-10,.
Cc1cc(C)nc(NC(=O)COc2cc(Cl)cc(Cl)c2)n1,.,9,32*,-3,.
O=S(=O)(Nc1ccc2c(c1)nc1n2CCOC1)c1ccc(Cl)cc1,13,3,2,-5,87
O=C(Nc1cccc(C(=O)N2CCOCC2)c1)NC1CCCCC1,-14,-4,9,-1,-22*
CCOc1cc2c3c(c1)C1(C(=O)N3C(C)(C)C=C2C)C(C#N)=C(N)Oc2cc(O)ccc21 (configuration not stated),57,-3,10,2,83
CC1=CC(C)(C)Nc2ccc(OC(=O)CN3C(=O)c4cccc5cccc(c45)C3=O)cc21,.,33*,-8,-3,.
CCCCNC(=O)c1sc(=S)n2c1[nH]c(=O)c1ccccc12,100*,6,44*,11,86
CCn1c(SCC(=O)N(C(C)C)C(C)C)nnc1-c1cc2ccccc2cc1O,15,2,46*,4,67
O=C(/C=C/c1c(Cl)cccc1Cl)Nc1ccncc1,.,51*,92*,-5,.
COC(=O)c1ccc(CC(=O)c2c(C)cc(O)cc2O)o1,-18,5,3,3,106
COc1ccc(C2CC(=O)C3=C(C2)NC(C)=C(C(=O)Nc2ccccc2C)C3c2coc3ccc(C)cc3c2=O)cc1OC (configuration not stated),.,98*,25,-8,.
SMILES,Ecoli tolC,PostGolgi yeast,PostGolgi ctrl,Ecoli WT expand,HER2 expr 66K
Cc1c(CCC#N)c(N2CCN(C3CCCCC3)CC2)n2c(nc3ccccc32)c1C#N,10,.,.,.,-16*
CC(=O)NC(CC(=O)Nc1ccc(S(=O)(=O)N2CCCC2)cc1)c1ccccc1 (configuration not stated),-10,-4,2,-5,95
O=C(N/C(=C/c1ccc(Cl)cc1)c1nc2ccccc2[nH]1)c1ccco1,.,23,-3,-6,.
CCOc1ccc(-n2c(SCC(N)=O)nc3c(c2=O)SCC3)cc1,0,3,18,7,62
CCC(C)(C)n1nnnc1C(c1cc2cc(C)cc(C)c2[nH]c1=O)N1CCCC1 (configuration not stated),6,4,12,-3,78
O=C(CN(Cc1ccccc1)C(=O)CCC(=O)Nc1nccs1)NCc1ccco1,-17,-9,6,1,102
CCCC(=O)NCCCc1nc2ccccc2n1CCC,-7,9,40*,11,75
CCCCCC/C(=N/O)c1ccccn1,100*,4,40*,37,105
COc1cccc(-c2cc(C(=O)N3CCCCCC3)no2)c1,29,4,0,-2,88
CN(C)/C=C(/C#N)C(=O)c1cccc(Oc2ccc(C(C)(C)C)cc2)c1,.,3,50*,-6,.
Cc1ccc2cc(C#N)c(N3CCCN(S(=O)(=O)c4ccccc4)CC3)nc2c1,20,12,24,-6,112

# Source: PubChem BioAssay
